Assay results: ChEMBL document CHEMBL1649411, “Potent antitumor mimetics of annonaceous acetogenins embedded with an aromatic moiety in the left hydrocarbon chain part” (J Med Chem, 2011)

Assays:
HT-29 = assay: Cytotoxicity against human HT-29 cells after 72 hrs by MTT assay; format: functional; settings: HT-29, 72 h
Procedure, shortened: (§1)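 Cells were maintained in F12/DMEM with penicillin-streptomycin, L-glutamine and 10% FBS, and plated at 5 × 10³ cells/well. Sixteen hours later, medium containing compound ([…]) or DMSO vehicle was added for 72 h. MTT (5 mg mL^-1 stock) was applied for 4 h and formazan dissolved in DMSO. Absorbance was read at 570/690 nm in at least quadruplicate. Growth inhibition versus blank-corrected controls gave GI50.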

SGC-7901 = assay: Cytotoxicity against human SGC7901 cells after 72 hrs by MTT assay; format: functional; settings: SGC-7901, 72 h
Procedure, shortened: (§2)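 Cells were grown in DMEM with penicillin-streptomycin, L-glutamine and 10% FBS, then seeded at 5 × 10³ cells/well. MTT (5 mg mL^-1 stock) was added for 4 h, then dissolved in DMSO. A570 was read against a 690 nm reference, with at least four replicates. Inhibition was calculated versus blank-corrected vehicle control, giving GI50.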

MCF7 = assay: Cytotoxicity against human MCF7 cells after 72 hrs by MTT assay; format: functional; settings: MCF7, 72 h; procedure, shortened: as §2
[1] = Cytotoxicity against HLF after 72 hrs by MTT assay; format: cell-based; settings: human, HLF cells; procedure, shortened: as §2
HCT-116 = assay: Cytotoxicity against human HCT116 cells after 72 hrs by MTT assay; format: functional; settings: HCT-116, 72 h; procedure, shortened: as §1
[2] = Cytotoxicity against human BEAS2B cells after 72 hrs by MTT assay; format: cell-based, BEAS-2B; procedure, shortened: as §2
A549 = assay: Cytotoxicity against human A549 cells after 72 hrs by MTT assay; format: functional; settings: A549, 72 h; procedure, shortened: as §2

Row | SMILES | GI50 (HT-29) [µM] | GI50 (SGC-7901) [µM] | GI50 (MCF7) [µM] | GI50 at 72 h [1] [µM] | GI50 (HCT-116) [µM] | GI50 at 72 h [2] [µM] | GI50 (A549) [µM]
1 | C[C@H]1C=C(CCCCCCCC(O)CCCC[C@H](O)COCCOC[C@@H](O)CCCCC2CCCCC2)C(=O)O1 (stereo partly specified) | 5.4 | 0.75 | 1.8 | 5.5 | 1.6 | 61 | 4.5
2 | CCCCCCCCCC[C@H](O)COCCOC[C@@H](O)CCCCCCCCCCCCC1=C[C@H](C)OC1=O | 0.291 | 0.065 | 0.276 | 20.9 | 0.113 | 120 | 0.305
3 | C[C@H]1C=C(CCCCCCCC(O)CCCC[C@H](O)COCCOC[C@@H](O)CCCc2ccccc2)C(=O)O1 (stereo partly specified) | 1.1 | 0.275 | 0.84 | 7.4 | 0.394 | > 100 | 0.773
4 | COc1ccc2cc(CCC[C@H](O)COCCOC[C@@H](O)CCCCC(O)CCCCCCCC3=C[C@H](C)OC3=O)ccc2c1 (stereo partly specified) | 1.1 | 0.082 | 12.6 | 10 | 1.1 | > 100 | 3.7
5 | C[C@H]1C=C(CCCCCCCC(O)CCCC[C@H](O)COCCOC[C@@H](O)CCCc2cccc(O)c2)C(=O)O1 (stereo partly specified) | 69 | 1 | 24.5 | > 100 | 2.8 | > 100 | 6
6 | CCCCCC[C@H](O)COCCOC[C@@H](O)CCCCC(O)CCCCCCCC1=C[C@H](C)OC1=O (stereo partly specified) | 19.4 | 2 | 5.8 | 11.1 | 4.2 | > 100 | 10.8
7 | COc1ccc(CCC[C@H](O)COCCOC[C@@H](O)CCCCC(O)CCCCCCCC2=C[C@H](C)OC2=O)cc1 (stereo partly specified) | 4.3 | 0.198 | 23.3 | 11.3 | 2.3 | > 100 | 4.5
8 | C[C@H]1C=C(CCCCCCCC(O)CCCC[C@H](O)COCCOC[C@@H](O)CCCc2ccc(-c3ccccc3)cc2)C(=O)O1 (stereo partly specified) | 0.355 | 0.02 | 0.154 | > 100 | 0.134 | > 100 | 0.177
